Reference: ChEMBL document CHEMBL5154861, “Overcoming Paradoxical Kinase Priming by a Novel MNK1 Inhibitor” (J Med Chem, 2022)
Activity calls are given as the source filed them. The calls are words filed in the database; no cut-off is given here.

Columns and labels:
[1] = target: T1, MAP kinase-interacting serine/threonine-protein kinase 1 (Homo sapiens, UniProt Q9BUB5); assay: Inhibition of human recombinant full length GST-tagged MNK1 expressed in baculovirus expression system assessed as residual activity at 10 uM using S6 peptide as substrate in presence of [gamma-33P]-ATP incubated for 60 mins by radiometric scintillation counting method relative to control
Method in brief: (§1)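 Radiometric 33PanQinase assay at 10 μM compound (final 1% DMSO). The buffer was 70 mM HEPES-NaOH pH 7.5 with 3 mM MgCl2, 3 mM MnCl2, 3 μM orthovanadate, 1.2 mM DTT and 50 μg/mL PEG20000. […] Reactions ran 60 min at 30 °C, were stopped with 2% H3PO4 and read by scintillation. Residual activity was calculated against high/low controls.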
Target sequence in this assay (Q9BUB5 whole entry, looked up): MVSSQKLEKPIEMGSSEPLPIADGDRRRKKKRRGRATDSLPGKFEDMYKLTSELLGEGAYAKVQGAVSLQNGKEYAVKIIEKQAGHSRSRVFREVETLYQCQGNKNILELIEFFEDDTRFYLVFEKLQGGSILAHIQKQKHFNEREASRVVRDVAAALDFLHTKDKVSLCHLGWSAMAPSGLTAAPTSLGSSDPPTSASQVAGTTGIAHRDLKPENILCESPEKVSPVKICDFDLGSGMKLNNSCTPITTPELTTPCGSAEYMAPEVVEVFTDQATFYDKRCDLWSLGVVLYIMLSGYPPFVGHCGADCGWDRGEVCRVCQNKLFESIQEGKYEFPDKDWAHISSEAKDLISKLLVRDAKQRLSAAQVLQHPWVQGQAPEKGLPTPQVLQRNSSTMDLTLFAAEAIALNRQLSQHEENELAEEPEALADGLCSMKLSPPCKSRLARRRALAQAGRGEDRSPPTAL

[2] = target: T2, MAP kinase-interacting serine/threonine-protein kinase 2 (Homo sapiens, UniProt Q9HBH9); assay: Inhibition of human recombinant full length GST-tagged MNK2 expressed in insect cells assessed as residual activity at 10 uM using S6 peptide as substrate in presence of [gamma-33P]-ATP incubated for 60 mins by radiometric scintillation counting method relative to control; method in brief: as §1
Target sequence in this assay (Q9HBH9 whole entry, looked up): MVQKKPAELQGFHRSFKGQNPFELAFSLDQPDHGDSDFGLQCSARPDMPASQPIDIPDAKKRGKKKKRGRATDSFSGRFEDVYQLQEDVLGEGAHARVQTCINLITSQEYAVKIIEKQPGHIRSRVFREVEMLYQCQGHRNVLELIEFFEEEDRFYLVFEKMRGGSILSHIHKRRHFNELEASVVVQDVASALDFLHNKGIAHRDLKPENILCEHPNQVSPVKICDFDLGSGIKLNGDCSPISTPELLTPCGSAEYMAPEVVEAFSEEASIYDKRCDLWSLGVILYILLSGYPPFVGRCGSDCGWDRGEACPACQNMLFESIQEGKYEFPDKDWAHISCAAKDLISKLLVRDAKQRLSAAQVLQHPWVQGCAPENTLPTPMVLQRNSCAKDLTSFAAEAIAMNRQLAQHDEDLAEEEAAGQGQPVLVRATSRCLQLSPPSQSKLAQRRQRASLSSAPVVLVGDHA

[3] = target: T3, MAP kinase-interacting serine/threonine-protein kinase 1/2 (Homo sapiens) (UniProt Q9HBH9+Q9BUB5); assay: Inhibition of MNK1/MNK2 in human MDA-MB-231 cells assessed as inhibition of eIF4E phosphorylation at 20 uM incubated for 24 hrs by Western blot analysis; format: cell-based
Method in brief: (§2)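 MDA-MB-231 cells, grown in DMEM with 10% heat-inactivated FBS and pen/strep at 37 °C and 5% CO2, were seeded at 6000 cells/cm2 24 h before a 24 h inhibitor exposure. DMSO was kept below 0.5% as the vehicle control. Total lysates (RIPA-type buffer with phosphatase/protease inhibitors, 20–25 μg) were immunoblotted with phospho- and total antibodies at 1:1000, using ECL detection.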

MDA-MB-231 [4] = assay: Cytotoxicity against human MDA-MB-231 cells assessed as reduction in cell viability measured after 72 hrs by crystal violet staining based assay; format: functional; conditions: dose 2.5-40 µM, DDE = dose-dependent effect
Method in brief: (§3)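 Cells were seeded at 6000 cells/cm2, and 24 h later were treated with a range of concentrations (DMSO below 0.5%) for 72 h. They were fixed with 4% formaldehyde for 30 min and stained with 0.5% crystal violet for 15 min. Dye was eluted in 15% acetic acid and read as OD at 595 nm. Results are from three independent experiments, reported as SD; GI50 values were derived from the curves.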

IMR-90 [5] = assay: Cytotoxicity against human IMR-90 cells assessed as increase in dead cells at 2.5 to 40 uM by Hoechst/propidium iodide staining based microscopic analysis; format: toxicity, cell-based; conditions: imr-90, 40 µM, dose 2.5-40 µM
Method in brief: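 Cells were grown and treated for 72 h as in the crystal violet assay, with cisplatin and DMSO as controls. Before fixation, PI (2.5 μM) and Hoechst (0.05 mg/mL) were added to the medium for 30 min. At least 100 cells per condition were counted microscopically, and PI-positive cells were scored as a percentage of Hoechst-positive cells. Three independent experiments were done.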

[6] = target: Eukaryotic translation initiation factor 4E (Homo sapiens) (UniProt P06730); assay: Inhibition of eIF4E phosphorylation in human MDA-MB-231 cells at 5 to 20 uM pretreated for 3 hrs followed by UV irradiation and recovery for 40 mins with compound by Western blot analysis; format: cell-based; conditions: dose 5-20 µM, time 220.0 min
Eukaryotic translation initiation factor 4E (Homo sapiens), sequence (P06730 whole entry): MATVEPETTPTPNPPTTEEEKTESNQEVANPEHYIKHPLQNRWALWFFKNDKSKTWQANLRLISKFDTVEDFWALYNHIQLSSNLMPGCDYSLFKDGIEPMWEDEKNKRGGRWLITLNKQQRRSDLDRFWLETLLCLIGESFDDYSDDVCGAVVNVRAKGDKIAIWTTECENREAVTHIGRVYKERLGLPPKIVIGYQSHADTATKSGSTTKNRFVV
Method in brief: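 MDA-MB-231 cells were pretreated with inhibitor for 3 h and then UV-irradiated. They recovered for 40 min at 37 °C with the inhibitor still present. Total lysates were immunoblotted for phospho-eIF4E and pathway markers (p-MNK1, p-p38, p-HSP27, p-ERK, p-p90RSK).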

MDA-MB-231 [7] = assay: Growth inhibition of human MDA-MB-231 cells measured after 72 hrs by crystal violet staining based assay; format: functional; method in brief: as §3
IMR-90 [8] = assay: Cytotoxicity against human IMR-90 cells assessed as reduction in cell viability at 20 uM measured after 72 hrs by crystal violet staining based assay; format: toxicity; conditions: imr-90, 72 h; method in brief: as §3
[9] = target: T3, MAP kinase-interacting serine/threonine-protein kinase 1/2 (Homo sapiens); assay: Inhibition of MNK1/MNK2 in human MCF7 cells assessed as inhibition of eIF4E phosphorylation incubated for 24 hrs by Western blot analysis; format: cell-based; conditions: dose 0.3-10 µM, DDE = dose-dependent effect
[10] = target: T3, MAP kinase-interacting serine/threonine-protein kinase 1/2 (Homo sapiens); assay: Inhibition of MNK1/MNK2 in human MDA-MB-468 cells assessed as inhibition of eIF4E phosphorylation incubated for 24 hrs by Western blot analysis; format: cell-based; conditions: dose 0.3-10 µM, DDE = dose-dependent effect
MCF7 = assay: Growth inhibition of human MCF7 cells measured after 72 hrs by crystal violet staining based assay; format: functional; method in brief: as §3
[11] = target: T1, MAP kinase-interacting serine/threonine-protein kinase 1; assay: Inhibition of MNK1 in human MDA-MB-231 cells assessed as inhibition of eIF4E phosphorylation at 10 uM by Western blot analysis; format: cell-based; conditions: time 0.5-72 hrs, TDE = time-dependent effect
Method in brief: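 MDA-MB-231 cells were exposed to 10 μM inhibitor for various times. Phospho-eIF4E (Ser209) versus total eIF4E was then assessed by immunoblot of total lysates (20–25 μg protein), with ECL detection.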
Target sequence in this assay (Q9BUB5 whole entry, looked up): as the sequence (Q9BUB5 whole entry, looked up) above

MDA-MB-468 = assay: Growth inhibition of human MDA-MB-468 cells measured after 72 hrs by crystal violet staining based assay; format: functional; method in brief: as §3
[12] = target: T3, MAP kinase-interacting serine/threonine-protein kinase 1/2 (Homo sapiens); assay: Inhibition of MNK1/MNK2 in human IMR-90 cells assessed as inhibition of eIF4E phosphorylation incubated for 24 hrs by Western blot analysis; format: cell-based; conditions: dose 0.3-10 µM, DDE = dose-dependent effect
MDA-MB-231 [13] = assay: Cytotoxicity against human MDA-MB-231 cells assessed as reduction in cell viability at 20 uM measured after 72 hrs by crystal violet staining based assay relative to control; format: functional; method in brief: as §3
[14] = target: T3, MAP kinase-interacting serine/threonine-protein kinase 1/2 (Homo sapiens); assay: Inhibition of MNK1/MNK2 in human MDA-MB-231 cells assessed as reduction in eIF4E phosphorylation incubated for 24 hrs by Western blot analysis; format: cell-based; conditions: dose 0.3-10 µM, DDE = dose-dependent effect; method in brief: as §2
IMR-90 [15] = assay: Cytotoxicity against human IMR-90 cells assessed as reduction in cell viability measured after 72 hrs by crystal violet staining based assay; format: functional; method in brief: as §3
[16] = target: T1, MAP kinase-interacting serine/threonine-protein kinase 1; assay: Inhibition of human recombinant full length GST-tagged MNK1 expressed in baculovirus expression system using S6 peptide as substrate in presence of [gamma-33P]-ATP incubated for 60 mins by radiometric scintillation counting method
Method in brief: (§4)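 Ten compound concentrations from 5 × 10–5 to 1.5 × 10–9 M were tested, and residual activity was calculated from cpm relative to high and low controls.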
Target sequence in this assay (Q9BUB5 whole entry): as the sequence (Q9BUB5 whole entry, looked up) above

Homo sapiens = species: Homo sapiens; assay: Selectivity ratio of IC50 for inhibition of human recombinant full length GST-tagged MNK2 to IC50 for inhibition of human recombinant full length GST-tagged MNK1; method in brief: as §4
[17] = target: T2, MAP kinase-interacting serine/threonine-protein kinase 2; assay: Inhibition of human recombinant full length GST-tagged MNK2 expressed in insect cells using S6 peptide as substrate in presence of [gamma-33P]-ATP incubated for 60 mins by radiometric scintillation counting method; method in brief: as §4
Target sequence in this assay (Q9HBH9 whole entry): as the sequence (Q9HBH9 whole entry, looked up) above

[18] = target: T1, MAP kinase-interacting serine/threonine-protein kinase 1; assay: Activation of MNK1 in human MDA-MB-231 cells assessed as increase in ERK expression at 25 to 100 uM incubated for 24 hrs by Western blot analysis; format: cell-based; conditions: filed as activator, dose 25-100 µM; method in brief: as §2
Target sequence in this assay (Q9BUB5 whole entry, looked up): as the sequence (Q9BUB5 whole entry, looked up) above

HEK293 = assay: Potentiation of MNK1/eIF4E interaction in HEK293 cells assessed as increase in MNK1 phosphorylation at T209/T214 residues at 100 nM preincubated for 24 hrs followed by UV irradiation and recovery for 40 mins by immunoprecipitation based Western blot assay; format: cell-based; conditions: Homo sapiens, filed as activator, in the assay text read “MNK1/eIF4G interaction” for “MNK1/eIF4E interaction”
Method in brief: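 HEK-293 cells were exposed to DMSO or inhibitor (100 nM) for 24 h, irradiated with UV at 60 J/m2 and recovered for 40 min at 37 °C. Endogenous eIF4G was immunoprecipitated from about 2 mg of precleared NP-40 lysate on protein A beads overnight at 4 °C. The IP and input were immunoblotted for MNK1 and p-MNK1.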

[19] = target: T1, MAP kinase-interacting serine/threonine-protein kinase 1; assay: Activation of MNK1 in human MDA-MB-231 cells assessed as increase in MNK1 phosphorylation at T209/T214 residues at 1.6 to 100 uM incubated for 24 hrs by Western blot analysis; format: cell-based; conditions: filed as activator, dose 1.6-100 µM; method in brief: as §2
Target sequence in this assay (Q9BUB5 whole entry, looked up): as above

| Structure (SMILES) | Activity [1] [%] | Activity [2] [%] | other results |
| --- | --- | --- | --- |
| COc1ccc(-c2cc(-c3ccc(OC)cc3)c3c(N)n[nH]c3n2)cc1 | 60 | 101 |  |
| COc1ccc(-c2cc(-c3ccccc3)nc3c2c(N)nn3C)cc1 | 102 | 145 |  |
| Nc1n[nH]c2nc(-c3ccccc3)cc(-c3ccccc3)c12 | 14 | 52 | inhibition [3]: Active; Activity (MDA-MB-231 [4]): Dde; Activity (IMR-90 [5]): Non-Toxic; inhibition [6]: Active; GI50 (MDA-MB-231 [7]): 15.1 µM; Activity (IMR-90 [8]): Non-Toxic; inhibition [9]: Dde; inhibition [10]: Dde; GI50 (MCF7): 8.46 µM; inhibition [11]: Tde; GI50 (MDA-MB-468): 14.5 µM; inhibition [12]: Dde; Activity (MDA-MB-231 [13]): 60%; inhibition [14]: Dde; GI50 (IMR-90 [15]): > 40 µM |
| COc1cccc(-c2cc(-c3ccc(F)cc3)c3c(N)n[nH]c3n2)c1 | 51 | 82 |  |
| COc1ccc(-c2cc(-c3ccccc3OC)nc3[nH]nc(N)c23)cc1 | 63 | 109 |  |
| Nc1n[nH]c2nc(-c3ccccc3)cc(-c3ccc(F)cc3)c12 | 31 | 62 | IC50 [16]: 1.3 µM; Ratio IC50 (Homo sapiens): 4; IC50 [17]: 4.1 µM; inhibition [14]: Dde |
| COc1ccc(-c2cc(-c3ccc(C)cc3)c3c(N)n[nH]c3n2)cc1 | 45 | 82 |  |
| COc1ccc(-c2cc(-c3cccc(OC)c3)nc3[nH]nc(N)c23)cc1 | 41 | 92 |  |
| COc1ccc(-c2cc(-c3ccccc3)nc3[nH]nc(N)c23)cc1 | 25 | 74 |  |
| Nc1c2c(-c3ccccc3)c(Cl)c(Cl)nc2nn1-c1ccccc1 | 103 | 102 |  |
| Cn1nc(N)c2cccnc21 | 106 | 95 |  |
| Nc1n[nH]c2ncccc12 | 95 | 102 |  |
| Nc1c2cc(-c3c(Cl)cccc3Cl)c(Cl)nc2nn1-c1ccccc1 | 97 | 99 |  |
| Cc1cc(Nc2cc(N)ncn2)c(=O)n2c1C(=O)NC21CCCCC1 |  |  | Activity [18]: Active; Activity (HEK293): Active; Activity [19]: Active |
| Cn1nc(N)c2c(-c3ccccc3)cc(-c3ccccc3)nc21 | 80 | 117 |  |
| COc1ccccc1-c1cc(-c2ccc(C)cc2)c2c(N)n[nH]c2n1 | 61 | 123 |  |
| COc1ccc(-c2cc(-c3ccc(OC)cc3)c3c(N)nn(C)c3n2)cc1 | 94 | 154 |  |
| COc1cccc(-c2cc(-c3ccccc3)c3c(N)n[nH]c3n2)c1 | 38 | 74 | IC50 [16]: 4.2 µM; Ratio IC50 (Homo sapiens): 4; IC50 [17]: 22 µM; inhibition [14]: Dde |
